# High-throughput results: PubChem, SRMLSC
# HUVEC prolif 384: human endothelial cell proliferation inhibition. 86,000 tested, 1.1% active. viability, % at 10 µM (by protocol). HUVEC proliferation, CellTiter-Glo luminescence, 72 h; stronger effect = lower value;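 active means viability at or below 30%; inactive means viability above 30%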;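 further: 100% = median luminescence of DMSO-only cell control wells on each plate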
# Fibroblast inh: blocks proliferation of human lung fibroblasts; LL 47 human lung fibroblast viability, ATP luminescence; stronger effect = lower value; 85,000 tested, 1.1% active; AID 719; viability, % at 10 µM;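 active means viability at or below 50% in the single dose screen; inactive means viability above 50%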;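 further: compound exposure lasted 72 h before the ATP readout; 100% = median luminescence of untreated cell-only wells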
#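 Signal: luminescent ATP detection, CellTiter-Glo; assay system: LL 47 human lung fibroblasts; input: 1,150 cells/well; incubation: overnight cell rest, 72 h compound treatment at 37 °C; measure: % viability versus median cells-only luminescence; medium: IMEM growth medium with 15% fetal bovine serum; dosing: compound addition at 0.1% DMSO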
# H69AR growth 86K: growth inhibitors of human H69AR lung tumor cells; H69AR lung tumor viability, ATP luminescence, 72 h; stronger effect = lower value; viability, % at 10 µM; 85,000 tested, 6% active; AID 598;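 active means viability at or below 40%; inactive means viability above 40%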;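 further: multidrug resistant small cell line overexpressing MRP-1 efflux transporter; 100% = mean luminescence of untreated control wells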
# HCT116 bCat-KO: beta-catenin-lacking colon tumor cell growth suppression | HCT116 beta-catenin knockout viability, CellTiter-Glo, 60 h; stronger effect = lower value | viability, % at 10 µM | 140,000 tested, 1.5% active | AID 818;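 active means viability at or under a set limit, the compound median less 4 SD, cut at about 6% in these data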;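 further: 0% = Hyamine 1622 control at 20 µM and 100% = untreated cell control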
# PTEN del growth: growth suppressors of cells with PTEN tumor suppressor deletion; viability, % at 10 µM; AID 827; HCT116 PTEN-null viability, CellTiter-Glo, 60 h; stronger effect = lower value; 140,000 tested, 1.2% active;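 active means viability at or below a set limit, 4 SD under the median of all tested compounds, cut at about 3.7% in these data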;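 further: PTEN knockout HCT116 line with beta catenin targeted HCT116 as companion control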
# * hit, by the source's call; x = no result given. The sample as a whole holds a higher share of hits than the screen did.
SMILES,HUVEC prolif 384,Fibroblast inh,H69AR growth 86K,HCT116 bCat-KO,PTEN del growth
Cc1ccc(N=c2ssnc2Cl)cc1,101.0,96.6,2.4*,96.7,87.7
CN1CCN(C2=Cc3cc(Cl)ccc3Sc3cc(F)ccc32)CC1,4.9*,87.3,51.1,1.3*,6.9
CCOC(=O)c1cc2cc(OC)ccc2nc1C,91.0,94.4,80.4,106.9,99.8
CCn1cc(C(=O)NCCc2ccccc2)c(=O)c2cc(F)c(N3CCN(C)CC3)cc21,17.3*,79.3,42.3,51.4,53.0
COC(=O)CN1C(=O)C(O)(CC(=O)c2ccccc2)c2ccccc21 (configuration not stated),84.8,101.0,96.2,98.2,102.2
Cc1ccc(Cl)cc1N1CCN(C(=O)c2cc3c(=O)[nH]c4ccccc4c3n2C)CC1,x,x,x,5.6*,6.2
CCOC(=O)c1c(C)nc2c(c1-c1cc(OC)ccc1OC)C(=O)c1ccccc1-2,x,x,x,92.2,86.5
CC1=CC(C)(C)Nc2ccc(OC(=O)c3cccnc3)cc21,53.3,23.2*,2.6*,0.7*,1.1*
O=C(NC(NC(=S)Nc1c(Cl)cc(Cl)cc1Cl)C(Cl)(Cl)Cl)OCc1ccccc1 (configuration not stated),x,x,x,5.9*,5.1
Cc1nnc(-c2ccccc2)c(=O)n1/N=C/c1c(O)ccc2ccccc12,x,x,x,4.5*,4.2
CCn1c(SCC(=O)c2ccc(O)c(O)c2)nnc1-c1ccccc1OC,75.9,79.5,36.1*,67.0,95.7
COc1cc2[nH]c3c(N4CCN(c5ccccn5)CC4)ncnc3c2cc1OC,44.7,69.4,24.3*,7.5,2.7*
Cc1ccc(-c2nc3ccc(NS(=O)(=O)c4ccccc4)cc3[nH]2)o1,79.0,100.2,103.9,62.0,59.4
N#C/C(C(=O)NCc1ccccc1)=C1/SC(Cc2ccc(Cl)cc2)C(=O)N1c1ccccc1 (configuration not stated),x,x,x,85.3,94.1
O=C1c2cc([N+](=O)[O-])cc3cc([N+](=O)[O-])cc(c23)C(=O)N1c1ccccn1,x,x,x,15.5,5.7
CCCC1CCC(C(=O)Nn2c(C)nc3ccccc3c2=O)CC1 (configuration not stated),92.5,94.5,94.0,92.6,89.3
N#CC1=C2SCC(O)(c3ccccc3)N2C(=O)CC1c1ccccc1F (configuration not stated),36.8,60.1,15.4*,26.6,26.2
CC(C)(C)C1=CC(=O)C(N2CCOCC2)=CC1=O,x,x,x,2.0*,2.0*
COc1ccc(CCN(C(=S)Nc2ccccc2)C2CC(=O)N(c3ccccc3)C2=O)cc1 (configuration not stated),x,x,x,50.4,66.4
O=C(Nc1ccccc1)c1ccc(NCCN2CCOCC2)c(S(=O)(=O)N2CCOCC2)c1,93.0,98.3,68.1,106.5,96.9
C=CCNC(=S)Nc1nc2c(cc1C(=O)OCC)CCCC2,x,x,x,91.8,90.7
O=C(Nc1ccc2nc(-c3cccnc3)[nH]c2c1)C12CC3CC(CC(C3)C1)C2,6.0*,47.5*,30.1*,33.5,35.2
O=C(CSc1nc2ccccc2c(=O)n1-c1ccc(OC(F)F)cc1)NCc1cccs1,x,x,x,62.9,67.3
Cc1nnc(NC(=O)c2ccc(S(=O)(=O)N(C)Cc3ccccc3)cc2)o1,84.7,97.3,24.1*,38.2,33.6
COc1ccccc1NS(=O)(=O)c1cc(NC(=O)Nc2ccc(Cl)cc2Cl)ccc1N1CCCCC1,x,x,x,47.2,46.8
SMILES,HUVEC prolif 384,Fibroblast inh,H69AR growth 86K,HCT116 bCat-KO,PTEN del growth
Nc1c(C(=O)NCc2ccco2)c2nc3ccccc3nc2n1CCc1ccccc1F,79.2,94.9,26.9*,76.8,71.8
Cn1c(C(=O)N2CCN(c3ccc(Cl)cc3)CC2)cc2c(=O)[nH]c3ccccc3c21,73.8,101.6,34.4*,23.0,44.7
COc1ccc(NC2=NC(=S)N(c3ccccc3C)C23CCCCC3)cc1,x,x,x,94.7,101.0
O=C(CCn1c(=S)[nH]c2cc3c(cc2c1=O)OCO3)NCCN1CCCC1,90.1,104.9,93.0,x,x
COc1ccc(NC(=O)C2CCCN2S(=O)(=O)c2cccc3cccnc23)c(OC)c1 (configuration not stated),107.4,89.4,100.7,86.7,84.6
CCOc1cc(CNCCc2ccc(S(N)(=O)=O)cc2)cc(Cl)c1OCc1ccccc1,x,x,x,1.5*,1.9*
O=C(c1ccccc1)c1ccc2nc(N3CCN(C(=O)c4ccco4)CC3)c3nncn3c2c1,69.9,88.7,18.4*,53.1,42.5
CC(=O)N1N=C(c2ccco2)CC1c1cccs1 (configuration not stated),x,x,x,90.5,105.7
CCOC(=O)C1=C(CC)Nc2ccccc2N=C1NC(=O)Nc1ccc(Cl)c(Cl)c1,x,x,x,2.6*,2.6*
